Laboratory results reported in article PMC10259527 (International Journal of Nanomedicine, 2023).

Experiments:
[1] = Biodistribution by ex vivo fluorescence imaging of major organs; type: in vivo, BALB/c nude mice; conditions: Cy5.5-labeled, single oral 25 mg/kg, mice
Summary of the method: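 Female BALB/c nude mice, acclimated 1 week and fasted 12 h overnight with water, got one oral dose of 25 mg/kg (by parent mass). Cy5.5-labeled nanoparticles were given in PBS; Cy5.5-labeled free compound as an H2O/DMSO (40:1) suspension. Four mice per group were killed at 2, 4, 6, 8 and 24 h. Heart, liver, lungs, spleen and kidneys were PBS-washed and imaged ex vivo for fluorescence. Liver intensity was quantified (n = 4, mean ± SEM).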

[2] = In vivo toxicity in the hepatic AE mouse model; design: species or system C57BL/6J mice; conditions: oral 100 mg/kg once daily for 30 days; for Histopathology of liver parenchyma surrounding the metacestodes: H&E
Summary of the method: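 Female C57BL/6J mice were infected by portal-vein protoscolex injection. At 3 months, after ultrasound-confirmed metacestode growth, mice (n = 8/group) got oral gavage at 100 mg/kg daily for 30 days, dosed with 0.5% CMC suspensions or CMC alone. Sham-operated uninfected mice got portal saline. Afterwards, retro-orbital blood was drawn under isoflurane. Plasma (2000 g, 15 min, 4°C; stored −20°C) was assayed for ALT/AST on an automatic biochemical analyzer.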

Cytotoxicity assay = type: cell-based; conditions: human, HepG2 cells
Summary of the method: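 HepG2 cells were seeded at 5×10^3/well. Treatment ran 48 h at 37°C, 5% CO2: free compound at 10–50 μM, nanoparticle form at 10–100 μM. Controls got vehicle only (0.1% v/v DMSO or deionized water). Viability was read by CCK-8 and normalized to vehicle controls, mean ± SEM.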

[3] = In vivo pharmacokinetic study; design: species or system BALB/c mice; conditions: BALB/c, mouse, plasma
Summary of the method: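 BALB/c mice (5–6 weeks, 20 ± 2 g; n = 6 per time point, 3 male + 3 female) got one IV dose (5 mg/kg) or oral gavage (100 mg/kg). Free compound was given in 5% DMSO/10% solutol HS-15/85% (20% hydroxypropyl-β-cyclodextrin in saline). Tail-vein blood was taken at 0.08–48 h and plasma separated at 2000 g, 15 min. Concentrations were measured by LC–MS/MS; parameters came from non-compartmental analysis.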

CCCNCC(O)Cn1c2ccc(Cl)cc2c2cc(Cl)ccc21 (centres unmarked) [Compound H1402, 1-(3,6-dichloro-9H-carbazol-9-yl)-3-(propylamino)propan-2-ol]
Decrease of fluorescence intensity in the liver from 8 h to 24 h [1]: 49.9% | Histopathology of liver parenchyma surrounding the metacestodes [2]: inflammatory infiltrate, fibroplastic proliferation, and hepatocellular necrosis | Liver transaminases (mean ALT and AST values) ([2]; compared to shamed individuals): various degrees of increase | CC50 at 48 h (Cytotoxicity assay): 14.9 µM | AUC(0-inf) ([3]; both, iv, 5 mg/kg): 7.6 µM·h | AUC(0-t) ([3]; both, iv, 5 mg/kg): 7.5 µM·h | Cmax ([3]; both, iv, 5 mg/kg): 2.6 µM | Tmax ([3]; both, iv, 5 mg/kg): 0.083 h | Vd ([3]; both, iv, 5 mg/kg): 19 L/kg | clearance ([3]; both, iv, 5 mg/kg): 32 mL/min/kg | half-life ([3]; both, iv, 5 mg/kg): 7 h | bioavailability ([3]; both, oral, 100 mg/kg): 69.8% | AUC(0-inf) ([3]; both, po, 100 mg/kg): 128 µM·h | AUC(0-t) ([3]; both, po, 100 mg/kg): 104 µM·h | Cmax ([3]; both, po, 100 mg/kg): 4.4 µM | Tmax ([3]; both, po, 100 mg/kg): 6 h | half-life ([3]; both, po, 100 mg/kg): 17.5 h | half-life ([3]; female, po, 100 mg/kg): 24.6 h | half-life ([3]; male, po, 100 mg/kg): 10.4 h

CCCSc1ccc2nc(NC(=O)OC)[nH]c2c1 [albendazole, reference compound]
Histopathology of liver parenchyma surrounding the metacestodes [2]: inflammatory infiltrate, fibroplastic proliferation, and hepatocellular necrosis
